Common to all, as to format: cell-based
Assay [1] concerns the target Histone-lysine N-methyltransferase EZH2 (Mus musculus) (UniProt Q61188). The experiment in a line: Inhibition of EZH2 in mouse B16-F1 migrating cells assessed as fold change in H3K27me3-dependent regulated Espnl-mRNA expression at 3 uM measured by […] analysis relative to control cells. The procedure, abridged: (§1)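 Confluent B16-F1 cells on fibronectin-coated plates were scratched at multiple sites, washed once with DMEM and left to migrate 3 h in growth medium (37 °C, 7% CO2); unscratched cells served as control. GSK343 (3 µM) was added 3 h before lysis. Poly A mRNA was sequenced (RNA-seq), with 5 replicates for untreated and 3 for treated cells. Differential expression was called by linear model with batch correction, at FDR <0.05 and fold change ≥1.3.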

For assay [2] the target is unchanged. Kind of assay: Inhibition of EZH2 in mouse B16-F1 migrating cells assessed as fold change in H3K27me3-dependent regulated Pxdc1-mRNA expression at 3 uM measured by […] analysis relative to control cells. The procedure, abridged:
as §1

The target is the same in assay [3]. Kind of assay: Inhibition of EZH2 in mouse B16-F1 migrating cells assessed as fold change in H3K27me3-buffered regulated Ctxn1-mRNA expression at 3 uM measured by ChIP-seq analysis relative to control cells. An outline of the steps: (§2)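 Confluent B16-F1 cells on fibronectin-coated plates, cultured at 37 °C and 7% CO2, were scratched at multiple sites to induce migration. They were then held 3 h in growth medium containing 3 µM GSK343, with the inhibitor added 3 h before lysis. Unscratched cells served as controls. Poly A mRNA was analysed by RNA-seq (n=3 GSK343, n=5 controls). Linear models removed batch effects, and buffered genes were those altered only under GSK343 (FDR <0.05, fold change >1.3).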

Assay [4] has the same target. Kind of assay: Inhibition of EZH2 in mouse B16-F1 migrating cells assessed as fold change in H3K27me3-buffered regulated Dlg4-mRNA expression at 3 uM measured by ChIP-seq analysis relative to control cells. The procedure, abridged:
as §2

The target is the same in assay [5]. The experiment in a line: Inhibition of EZH2 in mouse B16-F1 migrating cells assessed as fold change in H3K27me3-buffered regulated Pcf11-mRNA expression at 3 uM measured by […] analysis relative to control cells. An outline of the steps:
as §2

For assay [6] the target is unchanged. The experiment in a line: Inhibition of EZH2 in mouse B16-F1 migrating cells assessed as fold change in H3K27me3-buffered regulated Dzip3-mRNA expression at 3 uM measured by […] analysis relative to control cells. An outline of the steps:
as §2

For assay [7] the target is unchanged. The experiment in a line: Inhibition of EZH2 in mouse B16-F1 migrating cells assessed as fold change in H3K27me3-buffered regulated A130010J15Rik-mRNA expression at 3 uM measured by […] analysis relative to control cells. An outline of the steps:
as §2

Assay [8] shares this target. Kind of assay: Inhibition of EZH2 in mouse B16-F1 migrating cells assessed as fold change in H3K27me3-buffered regulated Stk10-mRNA expression at 3 uM measured by ChIP-seq analysis relative to control cells. An outline of the steps: as §1
The target of assay [9] is T1, RNA polymerase II (Mus musculus) (UniProt P08775+Q8CFI7+P97760+A0A3Q4L2S8+Q80UW8+P61219+P62488+Q923G2+P60898+O08740+Q63871+P62876). The experiment in a line: Inhibition of RNA polymerase II in mouse B16-F1 migrating cells assessed as fold change in Higd1a-RNA stability at 0.1 mM measured by ChIP-seq analysis relative to control cells.
The target in assay [10] is T1, RNA polymerase II (Mus musculus). The experiment in a line: Inhibition of RNA polymerase II in mouse B16-F1 migrating cells assessed as fold change in Sh3bgrl3-RNA stability at 0.1 mM measured by […] analysis relative to control cells.
The target is the same in assay [11]. Kind of assay: Inhibition of RNA polymerase II in mouse B16-F1 migrating cells assessed as fold change in Alg2-RNA stability at 0.1 mM measured by […] analysis relative to control cells.
Assay [12] shares this target. Kind of assay: Inhibition of RNA polymerase II in mouse B16-F1 migrating cells assessed as fold change in Rpl14-RNA stability at 0.1 mM measured by […] analysis relative to control cells.
For assay [13] the target is unchanged. The experiment in a line: Inhibition of RNA polymerase II in mouse B16-F1 migrating cells assessed as fold change in Stx8-RNA stability at 0.1 mM measured by […] analysis relative to control cells.
Assay [14] shares this target. Kind of assay: Inhibition of RNA polymerase II in mouse B16-F1 migrating cells assessed as fold change in Acbd6-RNA stability at 0.1 mM measured by […] analysis relative to control cells.
Assay [15] has the same target. The experiment in a line: Inhibition of RNA polymerase II in mouse B16-F1 migrating cells assessed as fold change in Eri3-RNA stability at 0.1 mM measured by ChIP-seq analysis relative to control cells.
Assay [16] shares this target. The experiment in a line: Inhibition of RNA polymerase II in mouse B16-F1 migrating cells assessed as fold change in Lamp2-RNA stability at 0.1 mM measured by ChIP-seq analysis relative to control cells.
The target is the same in assay [17]. The experiment in a line: Inhibition of RNA polymerase II in mouse B16-F1 migrating cells assessed as fold change in Calu-RNA stability at 0.1 mM measured by […] analysis relative to control cells.
For assay [18] the target is unchanged. Kind of assay: Inhibition of RNA polymerase II in mouse B16-F1 migrating cells assessed as fold change in Bpnt1-RNA stability at 0.1 mM measured by […] analysis relative to control cells.
The target is the same in assay [19]. Kind of assay: Inhibition of RNA polymerase II in mouse B16-F1 migrating cells assessed as fold change in Rassf2-RNA stability at 0.1 mM measured by […] analysis relative to control cells.
For assay [20] the target is unchanged. The experiment in a line: Inhibition of RNA polymerase II in mouse B16-F1 migrating cells assessed as fold change in Otud6b-RNA stability at 0.1 mM measured by […] analysis relative to control cells.
Assay [21] has the same target. Kind of assay: Inhibition of RNA polymerase II in mouse B16-F1 migrating cells assessed as fold change in Mbtd1-RNA stability at 0.1 mM measured by ChIP-seq analysis relative to control cells.
The target is the same in assay [22]. The experiment in a line: Inhibition of RNA polymerase II in mouse B16-F1 migrating cells assessed as fold change in Nrp1-RNA stability at 0.1 mM measured by […] analysis relative to control cells.
Assay [23] has the same target. The experiment in a line: Inhibition of RNA polymerase II in mouse B16-F1 migrating cells assessed as fold change in Efcab7-RNA stability at 0.1 mM measured by ChIP-seq analysis relative to control cells.
The target is the same in assay [24]. The experiment in a line: Inhibition of RNA polymerase II in mouse B16-F1 migrating cells assessed as fold change in Psip1-RNA stability at 0.1 mM measured by […] analysis relative to control cells.
Assay [25] shares this target. The experiment in a line: Inhibition of RNA polymerase II in mouse B16-F1 migrating cells assessed as fold change in Yes1-RNA stability at 0.1 mM measured by […] analysis relative to control cells.
Assay [26] has the same target. The experiment in a line: Inhibition of RNA polymerase II in mouse B16-F1 migrating cells assessed as fold change in Zfp367-RNA stability at 0.1 mM measured by […] analysis relative to control cells.

Chain of Histone-lysine N-methyltransferase EZH2 (Mus musculus) (Q61188 whole entry): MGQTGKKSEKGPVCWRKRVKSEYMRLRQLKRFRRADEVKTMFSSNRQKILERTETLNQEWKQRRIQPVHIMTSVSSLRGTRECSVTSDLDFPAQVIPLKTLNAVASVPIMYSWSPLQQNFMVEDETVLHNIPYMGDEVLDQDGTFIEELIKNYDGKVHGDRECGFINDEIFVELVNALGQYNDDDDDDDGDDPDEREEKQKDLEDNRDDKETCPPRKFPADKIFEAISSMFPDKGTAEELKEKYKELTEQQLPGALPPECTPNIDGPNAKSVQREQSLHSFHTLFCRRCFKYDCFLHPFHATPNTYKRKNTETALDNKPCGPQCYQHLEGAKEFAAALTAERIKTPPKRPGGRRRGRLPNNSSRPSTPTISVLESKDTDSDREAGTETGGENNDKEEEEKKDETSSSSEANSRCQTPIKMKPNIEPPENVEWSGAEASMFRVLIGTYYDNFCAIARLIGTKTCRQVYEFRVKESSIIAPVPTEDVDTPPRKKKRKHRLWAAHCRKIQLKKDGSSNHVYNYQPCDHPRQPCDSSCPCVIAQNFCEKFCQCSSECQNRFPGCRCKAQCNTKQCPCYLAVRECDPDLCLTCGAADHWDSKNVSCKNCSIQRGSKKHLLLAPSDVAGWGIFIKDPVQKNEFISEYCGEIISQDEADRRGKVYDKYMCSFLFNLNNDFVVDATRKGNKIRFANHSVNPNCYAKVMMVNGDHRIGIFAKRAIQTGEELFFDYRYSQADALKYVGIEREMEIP

Turning to `CCCc1cc(C)[nH]c(=O)c1CNC(=O)c1cc(-c2ccnc(N3CCN(C)CC3)c2)cc2c1cnn2C(C)C`, the log2FC in assay [1] is 0.55; in assay [2], -0.09; in assay [3] it was 0.43; in [4], 0.39; in assay [5], -0.39; in assay [6], -0.4. In addition, the log2FC in [7] is -0.42; in assay [8], -0.44.
`OC[C@H]1O[C@@H](n2cnc3cc(Cl)c(Cl)cc32)[C@H](O)[C@@H]1O`: the log2FC in assay [9] worked out at 0.77; in [10] it was 0.55; in assay [11], 0.52; in assay [12], 0.49; in assay [13], 0.48; in assay [14] it was 0.43. Further, the log2FC in [15] is 0.38; in assay [16], -0.43; in assay [17], -0.47; in assay [18], -0.48; in [19], -0.48; in [20] it was -0.6. In addition, the log2FC in [21] was -0.62; in [22] it was -0.73; in [23] it was -0.79; in assay [24], -0.83; in assay [25], -0.83; in [26] it was -0.87.
